This note sets out measurements from ChEMBL document CHEMBL1144026, “Synthesis and anticonvulsant evaluation of N-substituted isoquinoline AMPA receptor antagonists” (2008).

One may read the ED50 as the dose that gives a 50% effect, or the effect in half of the subjects.

The source made the active and inactive calls. No cut-off for these calls is given here.

The species entered for assay [1] is Mus musculus. Put plainly: Anticonvulsant activity against audiogenic clonus seizures in DBA/2 mouse after 30 mins. Particulars: DBA/2, 0.5 h. The assay is classed as functional. The procedure, abridged: (§1)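 DBA/2 mice aged 22 to 25 days, of either sex, in groups of 10. Dosed ip (0.1 mL/10 g) as a fresh solution in 50% DMSO/50% saline, or given vehicle. After 30 min, 60 s habituation under a dome, then 12–16 kHz, 109 dB sound for 60 s or until tonic extension. Seizure phase incidence and latency were scored. ED50 (≥32 animals, 95% confidence limits) by Litchfield–Wilcoxon.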

The species named for assay [2] is Mus musculus. Briefly: Anticonvulsant activity against audiogenic tonus seizures in DBA/2 mouse after 30 mins. The assay is classed as functional. As to conditions: DBA/2, 0.5 h. The procedure, abridged:
as §1

The nature of assay [3]: (§2) Reduction in AMPA-mediated current in CA1 pyramidal neurons of Wistar rat at 50 uM after 5 mins by patch clamp technique. The format is functional, Pyramidal neuron. Also on record: scale not given: the % may be the effect or the level left. The procedure, abridged:
(§3)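 Whole-cell patch clamp of single CA1 pyramidal neurons; pipette 1.5–3 MΩ, K-gluconate-based intracellular solution. (S)-AMPA 5 μM pulsed for 5 s by fast solution changer; test agent bath-perfused 5 min. Peak amplitude minus baseline and current duration from ≥3 consecutive responses per neuron, control vs drug; unpaired t test per neuron, Wilcoxon matched pairs across neurons.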
A general note: In patch-clamp work, channel activity is measured electrically.

For assay [4], the system named is Pyramidal neuron. The assay is described as §2. The format is functional. The method in brief:
as §3

Turning to `COc1cc2c(cc1OC)C(c1ccc(Cl)cc1)N(C(=O)C(=O)N1CCCCC1)CC2` (stereo unspecified), the figures for the ED50 in assay [1] and in assay [2] were 88.4 µmol/kg and 65.3 µmol/kg, respectively.

`COc1cc2c(cc1OC)C(c1ccc(F)cc1)N(C(=O)C(=O)N1CCCCC1)CC2` (stereo unspecified): the results for the ED50 in assay [1] and in assay [2] were 44.6 µmol/kg and 38.7 µmol/kg, respectively. The molecule also came in with an Activity in assay [3] of 60%.

For `CCN(CC)C(=O)C(=O)N1CCc2cc(OC)c(OC)cc2C1c1ccc(Cl)cc1` (stereo unspecified), the ED50 in assay [1] came out at 75.9 µmol/kg; in assay [2], 67.7 µmol/kg.

With `COc1cc2c(cc1OC)C(c1ccc(Br)cc1)N(C(=O)C(=O)N1CCCCC1)CC2` (stereo unspecified), the ED50 is 60.5 µmol/kg in assay [1] and 41.6 µmol/kg in assay [2].

`COc1cc2c(cc1OC)C(c1ccc(Cl)cc1)N(C(=O)C(=O)N1CCCC1)CC2` (stereo unspecified): the ED50 in assay [1] was found to be 58.1 µmol/kg; in assay [2], 37.2 µmol/kg.

`COc1cc2c(cc1OC)C(c1ccc(Cl)cc1)N(C(=O)C(=O)N1CCOCC1)CC2` (stereo unspecified): the ED50 in assay [1] amounted to 91 µmol/kg; in assay [2], 46.9 µmol/kg.

For `COc1cc2c(cc1OC)C(c1ccc(F)cc1)N(C(=O)C(=O)N1CCOCC1)CC2` (stereo unspecified), the ED50 in assay [1] is more than 100 µmol/kg; in assay [2], 90.2 µmol/kg.

Turning to `COc1cc2c(cc1OC)C(c1ccc(F)cc1)N(C(=O)C(=O)N1CCCC1)CC2` (stereo unspecified), the ED50 was more than 100 µmol/kg in assay [1] and 73 µmol/kg in assay [2].

Turning to `COc1cc2c(cc1OC)C(c1ccccc1)N(C(=O)C(=O)N1CCCCC1)CC2` (stereo unspecified), the ED50 worked out at 98.1 µmol/kg in assay [1] and 55.3 µmol/kg in assay [2].

Consider `COc1cc2c(cc1OC)C(c1ccc(Br)cc1)N(C(=O)CN1CCCCC1)CC2` (stereo unspecified), for which the figures for the ED50 in assay [1] and in assay [2] were 12.7 µmol/kg and 8.17 µmol/kg, respectively.

Take `CC1=NN=C(c2ccc(N)cc2)c2cc3c(cc2C1)OCO3`: the outcome in assay [4] was Active.

In the case of `COc1cc2c(cc1OC)C(c1ccccc1)N(C(=O)C(=O)N1CCOCC1)CC2` (stereo unspecified), the 50% effective dose (ED50) in assay [1] was more than 100 µmol/kg; in assay [2], 72.1 µmol/kg.

On to `CCN(CC)C(=O)C(=O)N1CCc2cc(OC)c(OC)cc2C1c1ccc(Br)cc1` (stereo unspecified), for which the ED50 in assay [1] and in assay [2] was more than 100 µmol/kg throughout.

`COc1cc2c(cc1OC)C(c1ccccc1)N(C(=O)C(=O)N1CCCC1)CC2` (stereo unspecified): the ED50 is more than 100 µmol/kg in assay [1] and 54.6 µmol/kg in assay [2].

With `COc1cc2c(cc1OC)C(c1ccc(Br)cc1)N(C(=O)C(=O)N1CCOCC1)CC2` (stereo unspecified), the ED50 in assay [1] and in assay [2] was more than 100 µmol/kg in each case.

For the molecule `CCN(CC)C(=O)C(=O)N1CCc2cc(OC)c(OC)cc2C1c1ccccc1` (stereo unspecified), the ED50 amounted to 65.1 µmol/kg in assay [1] and 53.3 µmol/kg in assay [2].

In the case of `COc1cc2c(cc1OC)C(c1ccc(Br)cc1)N(C(=O)C(=O)N1CCCC1)CC2` (stereo unspecified), the results for the ED50 in assay [1] and in assay [2] were 89.2 µmol/kg and 45.4 µmol/kg, respectively.

On to `CCN(CC)C(=O)C(=O)N1CCc2cc(OC)c(OC)cc2C1c1ccc(F)cc1` (stereo unspecified), for which the 50% effective dose (ED50) in assay [1] and in assay [2] was more than 100 µmol/kg each time.
